Laboratory results published in ChEMBL document CHEMBL1144398, “Structure-based design, parallel synthesis, structure-activity relationship, and molecular modeling studies of thiocarbamates, new potent non-nucleoside HIV-1 reverse transcriptase inhibitor isosteres of phenethylthiazolylthiourea derivatives” (J Med Chem, 2005).
pEC50, pIC50: −log10 of the molar value.

Experiments:
C8166 = assay: Effective concentration required to reduce the amount of p24 antigen levels in wild type human immunodeficiency virus type 1 infected C8166 cultures; type: functional
In short: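 C8166 cultures infected with wild-type HIV-1. p24 antigen in the cultures was measured after compound treatment, and EC90 is the concentration that reduces p24 by 90%. Trovirdine served as the reference.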

MT4 [1] = assay: Cytotoxic concentration required to reduce the viability of mock infected MT-4 cells determined by MTT method; type: functional; conditions: Homo sapiens
In short: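 Viability of mock-infected MT-4 cells, assayed in parallel with the antiviral test, read by MTT. CC50 is the concentration that lowers viability by 50%. Values are means of three separate experiments, with variation among triplicates under 10%. The highest concentration tested was 100 µM.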

MT4 [2] = assay: Ratio of CC50 to that of EC50 determined in MT-4 cells; type: functional
In short: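 Selectivity index, calculated as CC50/EC50. CC50 came from MTT viability of mock-infected MT-4 cells and EC50 from MTT-read protection of HIV-1-infected MT-4 cells from cytopathogenicity, with both run in parallel. Values are means of three experiments.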

MT4 [3] = assay: Effective concentration require to protect MT-4 cells from HIV-1 Y181C mutant induced cytopathogenicity was determined by MTT method; type: functional, cell-based, Homo sapiens
In short: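 HIV-1 strains carrying the Y181C RT mutation in MT-4 cells. EC50 is the concentration giving 50% protection from virus-induced cytopathogenicity, read out by MTT. Trovirdine was run as the reference. Values are means of three separate experiments.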

MT4 [4] = assay: Effective concentration require to protect MT-4 cells from human immunodeficiency virus type 1 induced cytopathogenicity was determined by MTT method; type: functional, cell-based
In short: (§1)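 MT-4 cells infected with HIV-1, with test compounds added. Protection from virus-induced cytopathogenicity was read by MTT. EC50 is the concentration giving 50% protection. Values are means of three separate experiments, with variation among triplicates under 10%. Trovirdine served as the reference.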

[5] = target: T1, Human immunodeficiency virus type 1 reverse transcriptase (Human immunodeficiency virus 1, UniProt Q72547); assay: Inhibitory concentration against HIV-1 virion reverse transcriptase
MT4 [6] = assay: Effective concentration require to inhibit human immunodeficiency virus type 1 induced cytopathogenicity in MT-4 cells determined by MTT method; type: functional, cell-based; in short: as §1
[7] = target: Human immunodeficiency virus type 1 reverse transcriptase (Human immunodeficiency virus 1, UniProt Q72547, Y181C); assay: Inhibitory concentration against HIV-1 mutant reverse transcriptase (Y181C)
[8] = target: Human immunodeficiency virus type 1 reverse transcriptase (Human immunodeficiency virus 1, UniProt Q72547, K103N/Y181C); assay: Inhibitory concentration against HIV-1 mutant reverse transcriptase (K103N+Y181C)
[9] = target: T1, Human immunodeficiency virus type 1 reverse transcriptase; assay: Inhibitory concentration against HIV-1 mutant reverse transcriptase (K103R)
[10] = target: T1, Human immunodeficiency virus type 1 reverse transcriptase; assay: Inhibitory concentration against HIV-1 wild type reverse transcriptase (IIIB)

Row | pIC50 [5] | SMILES | EC90 (C8166) [nM] | CC50 (MT4 [1]) [µM] | SI (MT4 [2]) | pEC50 (MT4 [3]) | pEC50 (MT4 [4]) | pEC50 (MT4 [6]) | pIC50 [7] | pIC50 [8] | pIC50 [9] | pIC50 [10]
1 |  | O=C1c2ccccc2C(=O)N1CCOC(=S)Nc1ccc(Br)cc1 | 15 | > 100 | >3333 | 5.62 | 7.52 |  |  |  |  | 
2 | 6.22 | O=C1c2ccccc2C(=O)N1CCOC(=S)Nc1ccccc1 |  | > 100 | >83.3 |  | 5.92 |  |  |  |  | 
3 |  | Cc1ccc(NC(=S)OCCN2C(=O)c3ccccc3C2=O)cc1 | 15 | > 100 | >5000 |  | 7.70 | 5.74 |  |  |  | 
4 |  | Cl.S=C(NCCc1ccccn1)Nc1ccc(Br)cn1 [TROVIRDINE HYDROCHLORIDE] | 15 | 60 | 3000 | 5.92 | 7.70 |  | 4.82 | < 4.70 | < 4.70 | 5.99
5 |  | O=C1c2ccccc2C(=O)N1CCOC(=S)Nc1ccc([N+](=O)[O-])cc1 | 30 | 65 | 1625 | 5.22 | 7.40 |  |  |  |  | 
6 |  | O=C(O)c1ccccc1C(=O)NCCO/C(S)=N\c1ccc(I)cc1 |  | > 100 | >769 |  | 6.89 |  | 5.32 | < 4.70 | < 4.70 | 5.77
7 |  | O=C1c2ccccc2C(=O)N1CCOC(=S)Nc1ccc(I)cc1 | 40 | > 100 | >5000 |  | 7.70 |  | < 4.70 | < 4.70 | 5.64 | 7.05
8 |  | O=C1c2ccccc2C(=O)N1CCOC(=S)Nc1ccc(F)cc1 | 100 | > 100 | >1000 | 4.42 | 7.00 |  |  |  |  | 
9 |  | O=C1c2ccccc2C(=O)N1CCOC(=S)Nc1ccc(Cl)cc1 | 40 | > 100 | >2500 | 5.64 | 7.40 |  |  |  |  | 
10 |  | Cc1ccc2c(c1)C(=O)N(CCOC(=S)Nc1ccc(Cl)cc1)C2=O |  | > 100 | >4000 |  | 7.60 |  |  |  |  | 
11 |  | O=C1C2C3C=CC(C3)C2C(=O)N1CCOC(=S)Nc1ccc(Cl)cc1 (stereo unspecified) |  | > 100 | >1.5 |  | 4.17 |  |  |  |  | 
12 |  | N#Cc1ccc(NC(=S)OCCN2C(=O)c3ccccc3C2=O)cc1 | 100 | > 100 | >1429 | 5.23 | 7.15 |  |  |  |  | 
13 |  | O=C1c2ccccc2C(=O)N1CCOC(=S)Nc1cccc(C(F)(F)F)c1 |  | > 100 | >7.7 |  | 4.89 |  |  |  |  | 
14 |  | O=C(O)c1ccccc1C(=O)NCCO/C(S)=N\c1cccc(Cl)c1 |  | > 100 | >33.3 |  | 5.52 |  |  |  |  | 
15 |  | CC(CN1C(=O)c2ccccc2C1=O)O/C(S)=N/c1ccc([N+](=O)[O-])cc1 (stereo unspecified) |  | > 100 | >11.6 |  | 5.07 |  |  |  |  | 
16 |  | CC(=O)c1cccc(NC(=S)OCCN2C(=O)c3ccccc3C2=O)c1 |  | > 100 | >23 |  | 5.37 |  |  |  |  | 
